In general, IC50 refers to the concentration needed to halve the response being measured.

Assay [1] concerns MDA-MB-231. Nature of the assay: Antiproliferative activity against human MDA-MB-231 cells assessed as cell growth inhibition at 1 uM after 24 hrs by MTT assay. The conditions noted are these: MDA-MB-231, 24 h, read-out: GI. It is filed as functional. The gist of the method: (§1)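 MTT viability assay. Cells seeded at 5 × 10³ per well and cultured with or without compound for 24 h. MTT (5 mg/ml in PBS) was then added in fresh medium and incubated 2 h at 37 °C, followed by DMSO and 1 min agitation. Absorbance was read at 570 nm. Percent inhibition of proliferation was calculated relative to the untreated control. Dose-response used […].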
(In general: Tetrazolium dyes change colour on reduction, which living cells bring about.)

In assay [2] the test system is K562. As to the kind of experiment: Antiproliferative activity against human K562 cells assessed as cell growth inhibition at 1 uM after 24 hrs by MTT assay. It counts as functional. The conditions noted are these: K562, 24 h, read-out: GI. The gist of the method:
as §1

Assay [3] has as its system K562. As to the kind of experiment: Antiproliferative activity against human K562 cells assessed as cell growth inhibition at 10 uM after 24 hrs by MTT assay. It counts as functional. The conditions noted are these: K562, 24 h, read-out: GI. The gist of the method: as §1
The subject of assay [4] is MDA-MB-231. As to the kind of experiment: Antiproliferative activity against human MDA-MB-231 cells assessed as cell growth inhibition at 10 uM after 24 hrs by MTT assay. It counts as functional. The conditions noted are these: MDA-MB-231, 24 h, read-out: GI. The gist of the method:
as §1

Assay [5] deals with MDA-MB-231. Nature of the assay: Antiproliferative activity against human MDA-MB-231 cells assessed as cell growth inhibition at 0.1 uM after 24 hrs by MTT assay. It counts as functional. The conditions noted are these: MDA-MB-231, 24 h, read-out: GI. The gist of the method:
as §1

The subject of assay [6] is MDA-MB-231. Nature of the assay: Antiproliferative activity against human MDA-MB-231 cells assessed as cell growth inhibition at 0.01 uM after 24 hrs by MTT assay. It is filed as functional. As to conditions: MDA-MB-231, 24 h, read-out: GI. The gist of the method:
as §1

Assay [7] deals with MDA-MB-231. As to the kind of experiment: Antiproliferative activity against human MDA-MB-231 cells assessed as cell growth inhibition at 0.5 uM after 24 hrs by MTT assay. It is filed as functional. The conditions noted are these: MDA-MB-231, 24 h, read-out: GI. The gist of the method:
as §1

The test system of assay [8] is MDA-MB-231. As to the kind of experiment: Antiproliferative activity against human MDA-MB-231 cells assessed as cell growth inhibition after 24 hrs by MTT assay. It counts as functional, cell-based. The conditions noted are these: MDA-MB-231, 24 h. The gist of the method: as §1
The subject of assay [9] is K562. As to the kind of experiment: Antiproliferative activity against human K562 cells assessed as cell growth inhibition after 24 hrs by MTT assay. It is filed as functional, cell-based. The conditions noted are these: K562, 24 h. The gist of the method: as §1
The subject of assay [10] is K562. Nature of the assay: Antiproliferative activity against human K562 cells assessed as cell growth inhibition at 0.1 uM after 24 hrs by MTT assay. It counts as functional. The conditions noted are these: K562, 24 h, read-out: GI. The gist of the method:
as §1

For assay [11], the system named is K562. As to the kind of experiment: Antiproliferative activity against human K562 cells assessed as cell growth inhibition at 0.5 uM after 24 hrs by MTT assay. The conditions noted are these: K562, 24 h, read-out: GI. It is filed as functional. The gist of the method: as §1
For assay [12], the system named is K562. Nature of the assay: Antiproliferative activity against human K562 cells assessed as cell growth inhibition at 0.01 uM after 24 hrs by MTT assay. It counts as functional. As to conditions: K562, 24 h, read-out: GI. The gist of the method: as §1

As to `c1ccc(-c2cn(-c3cc4nnnn4c4ccccc34)nn2)cc1`, the inhibition of growth at 1 µM in the assay with MDA-MB-231 [1] is 52.5%; in the assay with K562 [2], 20.6%. The inhibition of growth at 10 µM worked out at 29.9% in the assay with K562 [3] and 56% in the assay with MDA-MB-231 [4].

Consider `OCc1cn(-c2cc3nnnn3c3ccccc23)nn1`, for which the figures for the inhibition of growth at 1 µM with MDA-MB-231 [1] and with K562 [2] were 45.8% and 21.8%, respectively. Also, the inhibition of growth at 10 µM came to 36.9% in the assay on K562 [3] and 46.8% in the assay on MDA-MB-231 [4].

Take `ClCCCc1cn(-c2cc3nnnn3c3ccccc23)nn1`: the results for the inhibition of growth at 1 µM in the assay with MDA-MB-231 [1] and in the assay on K562 [2] were 60.2% and 19.9%, respectively. The inhibition of growth at 0.1 µM in the assay on MDA-MB-231 [5] is 24%. Also, the values for the inhibition of growth at 10 µM in the assay with K562 [3] and in the assay on MDA-MB-231 [4] were 35.2% and 70.1%, respectively. Also, the inhibition of growth at 0.01 µM with MDA-MB-231 [6] turned out to be 11%. In addition, the inhibition of growth at 0.5 µM in the assay on MDA-MB-231 [7] is 46%. The IC50 with MDA-MB-231 [8] was 800 nM.

Regarding `CCCCc1cn(-c2cc3nnnn3c3ccccc23)nn1`, the inhibition of growth at 1 µM turned out to be 55.3% in the assay on MDA-MB-231 [1] and 28.2% in the assay with K562 [2]. For the same compound, the inhibition of growth at 10 µM with K562 [3] worked out at 34.1%; with MDA-MB-231 [4], 57.1%.

Regarding `c1ccc(CCc2cn(-c3cc4nnnn4c4ccccc34)nn2)cc1`, the inhibition of growth at 1 µM worked out at 50.5% in the assay on MDA-MB-231 [1] and 26.7% in the assay on K562 [2]. Also, the results for the inhibition of growth at 10 µM in the assay on K562 [3] and in the assay on MDA-MB-231 [4] were 38.1% and 60.8%, respectively.

Take `CCCCCCc1cn(-c2cc(-n3cc(CCCCCC)nn3)c3ccccc3n2)nn1`: the inhibition of growth at 10 µM in the assay on K562 [3] and in the assay on MDA-MB-231 [4] was less than 30% throughout.

Consider `Cc1ccc(-c2cn(-c3cc4nnnn4c4ccccc34)nn2)cc1`, for which the inhibition of growth at 1 µM worked out at 47.7% in the assay with MDA-MB-231 [1] and 20.6% in the assay with K562 [2]. Besides, the inhibition of growth at 10 µM with K562 [3] stood at 44.1%; in the assay on MDA-MB-231 [4], 54%.

For the compound `OCCCc1cn(-c2cc3nnnn3c3ccccc23)nn1`, the inhibition of growth at 1 µM in the assay with MDA-MB-231 [1] came to 42%; with K562 [2], 47.1%. Also, the IC50 in the assay on K562 [9] was found to be 4.6 µM. Further, the inhibition of growth at 10 µM with K562 [3] was 52.4%; in the assay with MDA-MB-231 [4], 46.1%. Further, the inhibition of growth at 0.1 µM with K562 [10] is 22%. Also, in the assay on K562 [11], the inhibition of growth at 0.5 µM is 30%. Also, the inhibition of growth at 0.01 µM in the assay with K562 [12] was found to be 9%.

For the compound `CCCCc1cn(-c2cc(-n3cc(CCCC)nn3)c3ccccc3n2)nn1`, the inhibition of growth at 10 µM in the assay with K562 [3] and with MDA-MB-231 [4] was less than 30% in each case.

As to `ClCCCc1cn(-c2cc(-n3cc(CCCCl)nn3)c3ccccc3n2)nn1`, the inhibition of growth at 10 µM with K562 [3] and with MDA-MB-231 [4] was less than 30% throughout.

For the compound `CCCCCCc1cn(-c2cc3nnnn3c3ccccc23)nn1`, the inhibition of growth at 1 µM came to 49.7% in the assay with MDA-MB-231 [1] and 19.1% in the assay with K562 [2]. In addition, the values for the inhibition of growth at 10 µM in the assay with K562 [3] and in the assay with MDA-MB-231 [4] were 37.4% and 53.4%, respectively.

`CCCCCc1cn(-c2cc(-n3cc(CCCCC)nn3)c3ccccc3n2)nn1`: the inhibition of growth at 10 µM with K562 [3] and with MDA-MB-231 [4] was less than 30% throughout.
